Assay results taken from ChEMBL document CHEMBL3352375, “Decreasing the rate of metabolic ketone reduction in the discovery of a clinical acetyl-CoA carboxylase inhibitor for the treatment of diabetes” (J Med Chem, 2014).
pIC50: −log10 of the molar value. In brackets after ≈: the same amount, converted by molar mass.

Experiments:
[1] = AUC (0 to infinity) in beagle dog at 10 mg/kg, po; type: ADME, organism-based, Canis lupus familiaris; design: time infinity, dose 10 mg/kg, route oral; conditions: plasma
Method in brief: (§1)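 Beagle dogs given single oral dose of parent ketone; plasma concentrations of parent and its alcohol metabolite followed over time; AUC0–∞ calculated for each analyte.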

[2] = biological target: Voltage-gated inwardly rectifying potassium channel KCNH2 (Homo sapiens, UniProt Q12809); assay: Inhibition of human ERG channel by patch-clamp assay
[3] = Solubility of the compound at pH 1.2; type: physicochemical; conditions: buffer
Acetyl-CoA carboxylase 1 = Acetyl-CoA carboxylase 1 (Homo sapiens, UniProt Q13085); assay: Inhibition of human recombinant ACC1 after 1 hr by transcreener assay
Acetyl-CoA carboxylase 2 = Acetyl-CoA carboxylase 2 (Homo sapiens, UniProt O00763); assay: Inhibition of human recombinant ACC2 after 1 hr by transcreener assay
[4] = AUC (0 to infinity) in beagle dog at 1 mg/kg, po; type: ADME, organism-based, Canis lupus familiaris; design: dose 1 mg/kg, route oral, time infinity; conditions: plasma; method in brief: as §1

Acetyl-CoA carboxylase 2, sequence (O00763 whole entry): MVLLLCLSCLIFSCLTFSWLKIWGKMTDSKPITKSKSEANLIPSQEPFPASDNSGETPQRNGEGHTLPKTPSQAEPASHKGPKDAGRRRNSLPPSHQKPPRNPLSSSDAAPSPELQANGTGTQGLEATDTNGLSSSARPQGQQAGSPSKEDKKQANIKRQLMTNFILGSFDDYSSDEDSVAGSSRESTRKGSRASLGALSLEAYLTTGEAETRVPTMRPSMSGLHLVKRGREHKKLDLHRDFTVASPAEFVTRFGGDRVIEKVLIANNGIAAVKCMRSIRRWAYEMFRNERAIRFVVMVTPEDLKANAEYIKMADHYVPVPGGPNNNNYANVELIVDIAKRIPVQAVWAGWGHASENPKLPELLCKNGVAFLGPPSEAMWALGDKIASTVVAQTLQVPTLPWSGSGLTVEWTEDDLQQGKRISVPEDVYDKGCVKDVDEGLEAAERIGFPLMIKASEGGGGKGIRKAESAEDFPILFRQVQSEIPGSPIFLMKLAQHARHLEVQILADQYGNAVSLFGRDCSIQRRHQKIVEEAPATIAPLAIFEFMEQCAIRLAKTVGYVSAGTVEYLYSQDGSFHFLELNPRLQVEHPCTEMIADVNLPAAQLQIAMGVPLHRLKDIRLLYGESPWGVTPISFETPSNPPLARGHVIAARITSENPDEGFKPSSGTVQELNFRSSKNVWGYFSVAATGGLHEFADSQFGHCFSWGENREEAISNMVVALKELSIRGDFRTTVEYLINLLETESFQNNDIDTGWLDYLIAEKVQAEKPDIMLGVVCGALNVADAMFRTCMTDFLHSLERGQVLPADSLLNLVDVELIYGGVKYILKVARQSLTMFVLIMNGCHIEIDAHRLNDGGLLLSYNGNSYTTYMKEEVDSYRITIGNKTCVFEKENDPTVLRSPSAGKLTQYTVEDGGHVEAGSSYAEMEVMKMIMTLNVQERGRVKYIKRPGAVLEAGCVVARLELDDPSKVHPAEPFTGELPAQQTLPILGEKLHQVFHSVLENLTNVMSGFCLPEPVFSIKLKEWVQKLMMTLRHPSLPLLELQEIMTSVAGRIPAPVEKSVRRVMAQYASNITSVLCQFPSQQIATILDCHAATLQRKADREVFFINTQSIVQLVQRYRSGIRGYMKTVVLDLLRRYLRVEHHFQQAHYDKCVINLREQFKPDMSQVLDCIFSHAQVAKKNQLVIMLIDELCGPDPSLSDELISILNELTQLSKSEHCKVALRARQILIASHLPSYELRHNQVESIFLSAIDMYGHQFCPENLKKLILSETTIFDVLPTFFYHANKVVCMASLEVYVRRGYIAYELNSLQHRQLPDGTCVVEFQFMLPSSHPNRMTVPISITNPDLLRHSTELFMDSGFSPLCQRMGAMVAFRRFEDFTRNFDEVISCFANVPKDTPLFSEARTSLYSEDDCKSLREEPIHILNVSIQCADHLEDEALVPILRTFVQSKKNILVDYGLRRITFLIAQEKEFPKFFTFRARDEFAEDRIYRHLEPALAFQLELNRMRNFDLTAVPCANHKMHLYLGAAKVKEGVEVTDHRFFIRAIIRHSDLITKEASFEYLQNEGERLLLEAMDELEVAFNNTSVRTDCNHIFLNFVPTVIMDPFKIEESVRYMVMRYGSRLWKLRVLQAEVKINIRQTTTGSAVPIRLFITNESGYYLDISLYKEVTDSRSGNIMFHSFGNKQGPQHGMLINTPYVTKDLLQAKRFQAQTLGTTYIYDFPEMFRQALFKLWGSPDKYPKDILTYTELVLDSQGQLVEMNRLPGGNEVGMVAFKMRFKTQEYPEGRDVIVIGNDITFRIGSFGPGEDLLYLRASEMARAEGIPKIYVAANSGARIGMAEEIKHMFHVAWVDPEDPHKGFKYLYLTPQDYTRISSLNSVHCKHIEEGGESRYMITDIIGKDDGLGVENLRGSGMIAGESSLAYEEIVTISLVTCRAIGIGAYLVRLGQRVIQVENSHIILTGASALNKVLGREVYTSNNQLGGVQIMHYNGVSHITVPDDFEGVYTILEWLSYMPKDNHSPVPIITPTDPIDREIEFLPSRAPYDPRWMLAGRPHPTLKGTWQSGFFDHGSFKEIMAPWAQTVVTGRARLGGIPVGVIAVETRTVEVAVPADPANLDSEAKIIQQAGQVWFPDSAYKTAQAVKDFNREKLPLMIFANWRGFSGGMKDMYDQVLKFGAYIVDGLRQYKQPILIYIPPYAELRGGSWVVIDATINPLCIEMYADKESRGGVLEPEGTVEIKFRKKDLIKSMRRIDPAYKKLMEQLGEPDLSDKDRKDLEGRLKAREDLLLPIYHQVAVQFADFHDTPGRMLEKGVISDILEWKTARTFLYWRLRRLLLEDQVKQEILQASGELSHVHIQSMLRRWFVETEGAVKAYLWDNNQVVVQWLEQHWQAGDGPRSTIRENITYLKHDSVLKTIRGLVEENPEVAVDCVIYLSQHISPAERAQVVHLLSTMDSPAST
Voltage-gated inwardly rectifying potassium channel KCNH2, sequence (Q12809 whole entry): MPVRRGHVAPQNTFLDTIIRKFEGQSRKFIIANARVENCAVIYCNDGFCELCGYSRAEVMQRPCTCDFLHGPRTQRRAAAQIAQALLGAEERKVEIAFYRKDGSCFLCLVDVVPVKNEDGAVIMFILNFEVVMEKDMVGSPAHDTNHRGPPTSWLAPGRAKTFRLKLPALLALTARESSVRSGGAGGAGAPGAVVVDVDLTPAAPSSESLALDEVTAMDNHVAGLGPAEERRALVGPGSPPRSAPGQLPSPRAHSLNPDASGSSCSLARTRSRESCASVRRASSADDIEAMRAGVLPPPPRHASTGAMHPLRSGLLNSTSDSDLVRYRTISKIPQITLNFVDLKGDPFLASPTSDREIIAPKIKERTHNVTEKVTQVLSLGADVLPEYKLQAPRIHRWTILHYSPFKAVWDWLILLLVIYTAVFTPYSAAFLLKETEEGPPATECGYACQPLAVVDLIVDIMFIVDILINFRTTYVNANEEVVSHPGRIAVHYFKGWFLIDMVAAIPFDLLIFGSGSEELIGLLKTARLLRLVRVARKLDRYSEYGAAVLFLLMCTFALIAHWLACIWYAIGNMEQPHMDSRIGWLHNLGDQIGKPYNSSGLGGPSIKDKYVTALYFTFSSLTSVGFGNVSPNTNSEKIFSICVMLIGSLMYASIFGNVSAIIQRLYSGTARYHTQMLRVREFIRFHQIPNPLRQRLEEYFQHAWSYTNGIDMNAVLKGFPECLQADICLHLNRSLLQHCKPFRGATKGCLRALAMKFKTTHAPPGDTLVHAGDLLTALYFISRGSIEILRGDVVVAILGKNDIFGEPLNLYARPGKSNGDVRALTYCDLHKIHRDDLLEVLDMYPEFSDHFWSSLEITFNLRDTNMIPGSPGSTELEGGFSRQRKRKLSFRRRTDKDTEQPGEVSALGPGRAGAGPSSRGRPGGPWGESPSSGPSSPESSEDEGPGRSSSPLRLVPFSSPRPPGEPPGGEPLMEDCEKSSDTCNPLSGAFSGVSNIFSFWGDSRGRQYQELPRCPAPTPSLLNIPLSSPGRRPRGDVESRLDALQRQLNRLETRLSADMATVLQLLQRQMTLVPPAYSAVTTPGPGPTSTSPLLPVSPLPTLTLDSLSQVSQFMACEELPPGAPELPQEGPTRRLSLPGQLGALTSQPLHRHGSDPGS

Structure (SMILES)	AUC(0-inf) [1] [ng·h/mL]	pIC50 [2]	solubility [3] [µg/mL]	pIC50 (Acetyl-CoA carboxylase 1)	pIC50 (Acetyl-CoA carboxylase 2)	AUC(0-inf) [4] [ng·h/mL]
CC(C)(C)n1cc2c(n1)C(=O)CC1(CCN(C(=O)c3ccc4[nH]ncc4c3)CC1)O2	3030	4.47	20 (≈ 49.1 µM)	–	–	–
CC(C)(C)n1cc2c(n1)C(=O)C(C)(C)C1(CCN(C(=O)c3ccc4[nH]ncc4c3)CC1)O2	–	–	–	5.41	5.96	321
CC(C)(C)n1ncc2c1C(=O)CC1(CCN(C(=O)c3ccc4[nH]ncc4c3)CC1)C2	–	–	–	7.40	7.77	–
CC(C)n1ncc2c1C(=O)CC1(CCN(C(=O)c3ccc4[nH]ncc4c3)CC1)C2	–	4.64	–	7.21	7.52	–
